Measurements reported in ChEMBL document CHEMBL4393721 (Eur J Med Chem, 2019).
Active and inactive are the calls of the source. The calls are words filed in the database; no cut-off is given here.

Key:
HepG2 [1] = assay: Antiinflammatory activity in human HepG2 cells assessed as inhibition of TNFalpha-induced IkappaBalpha degradation at 2 uM pretreated for 1 hr followed by TNFalpha addition and measured after 30 mins by Western blot analysis; assay type: functional, cell-based
In short: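 HepG2 cells grown in DMEM with 10% FBS were exposed to compound for 1 hr and to TNFα (20 ng/mL) for 30 min. Lysates were run on 10% SDS-PAGE and immunoblotted for IκBα with ECL detection. Band grey values were quantified by densitometry. Data are mean ± SEM of three independent experiments.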

[2] = biological target: T1, Nuclear receptor subfamily 4immunitygroup A member 1 (Homo sapiens, UniProt P22736); assay: Binding affinity to recombinant human N-terminal His-tagged Nur77 LBD (367 to 598 residues) expressed in Escherichia coli BL21(DE3) incubated for 30 secs by fluorescence quenching assay
[3] = biological target: T1, Nuclear receptor subfamily 4immunitygroup A member 1; assay: Binding affinity to Myc-Nur77 (unknown origin) expressed in human HepG2 cells co-transfected with Flag tagged TRAF2 assessed as effect on protein interaction with TRAF2 at 2 uM incubated for 1 hr in presence of TNFalpha by co-immunoprecipitation assay; assay type: cell-based
In short: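 HepG2 cells were transfected with Myc-Nur77 and Flag-TRAF2, then treated for 1 hr with compound (2 μM) plus TNFα (20 ng/mL). Lysis buffer was 10 mM Tris pH 7.4, 150 mM NaCl, 1% Triton X-100, 5 mM EDTA and protease inhibitors. Lysate was incubated with 1 μg antibody for 2 hr at 4 °C, pulled down with protein A/G sepharose, washed, and read by Western blot.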

[4] = Toxicity in zebrafish embryo AB assessed as induction of malformation at 0.5 to 1.25 uM incubated for 24 to 72 hrs; design: species or system Danio rerio; conditions: in vivo
In short: (§1)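 Wild-type AB zebrafish embryos (20 per condition), collected within 0.5 h of spawning, were exposed from 2 hpf to 0.5, 1 or 1.25 µM compound in fish water, with 0.1% DMSO as control. Embryos were observed and imaged every 24 h. Mortality was scored at 24 and 72 hpf and malformation rate at 72 hpf.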

HepG2 [5] = assay: Induction of apoptosis in TNFalpha-treated human HepG2 cells assessed as viable apoptotic cells at 2 uM incubated for 10 hrs by FITC Annexin V and propidium iodide staining based flow cytometric analysis (reference value: 3.69%); assay type: cell-based; conditions: hepg2, 10 h
In short: (§2)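 HepG2 cells grown in DMEM with 10% FBS were treated for 10 hr with compound (2 μM) plus TNFα (20 ng/mL). Cells were collected in binding buffer, stained with FITC-Annexin V and propidium iodide at room temperature, and analysed by flow cytometry. Quadrants as labelled: UL necrotic, UR viable apoptotic, LR non-viable apoptotic, LL normal.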

[6] = Toxicity in zebrafish embryo AB assessed as mortality at 0.5 uM incubated for 24 hrs; design: species or system Danio rerio; conditions: in vivo; in short: as §1
[7] = Induction of apoptosis in TNFalpha-treated human HepG2 cells assessed as normal cells at 2 uM incubated for 10 hrs by FITC Annexin V and propidium iodide staining based flow cytometric analysis (reference value: 88.37%); assay type: cell-based; conditions: read-out: Activity; in short: as §2
[8] = Toxicity in zebrafish embryo AB assessed as mortality at 0.125 uM incubated for 24 hrs relative to control; design: species or system Danio rerio; conditions: in vivo, read-out: Activity
[9] = Toxicity in zebrafish embryo AB assessed as mortality at 0.5 uM incubated for 72 hrs relative to control; design: species or system Danio rerio; conditions: in vivo, read-out: Activity; in short: as §1
HepG2 [10] = assay: Induction of apoptosis in TNFalpha-treated human HepG2 cells assessed as non-viable apoptotic cells at 2 uM incubated for 10 hrs by FITC Annexin V and propidium iodide staining based flow cytometric analysis (reference value: 6.65%); assay type: cell-based; conditions: hepg2, 10 h; in short: as §2
HepG2 [11] = assay: Induction of apoptosis in TNFalpha-treated human HepG2 cells assessed as PARP cleavage at 2 uM incubated for 10 hrs by Western blot analysis; assay type: cell-based; conditions: hepg2, 10 h
HepG2 [12] = assay: Induction of apoptosis in TNFalpha-treated human HepG2 cells assessed as necrotic cells at 2 uM incubated for 10 hrs by FITC Annexin V and propidium iodide staining based flow cytometric analysis (reference value: 1.29%); assay type: cell-based; conditions: hepg2, 10 h; in short: as §2
[13] = biological target: T1, Nuclear receptor subfamily 4immunitygroup A member 1; assay: Binding affinity to GFP-Nur77 (unknown origin) expressed in human HepG2 cells cotransfected with mCherry-p62/SQSTM1 assessed as co-localization with p62/SQSTM1 in cytoplasm in presence of TNFalpha by DAPI staining based confocal microscopic analysis; assay type: cell-based
In short: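 HepG2 cells were transfected with GFP-Nur77 and mCherry-p62/SQSTM1, then treated with TNFα plus compound. Cells were fixed in paraformaldehyde, with nuclei counterstained by DAPI (1:10000). Nur77–p62 colocalization was imaged by fluorescence or LSM-510 confocal microscopy.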

[14] = Toxicity in zebrafish embryo AB assessed as mortality at 0.125 uM incubated for 24 hrs; design: species or system Danio rerio; conditions: in vivo
[15] = Toxicity in zebrafish embryo AB assessed as mortality at 0.5 uM incubated for 72 hrs; design: species or system Danio rerio; conditions: in vivo; in short: as §1

T1 sequence (P22736 whole entry, the tested form may be a part): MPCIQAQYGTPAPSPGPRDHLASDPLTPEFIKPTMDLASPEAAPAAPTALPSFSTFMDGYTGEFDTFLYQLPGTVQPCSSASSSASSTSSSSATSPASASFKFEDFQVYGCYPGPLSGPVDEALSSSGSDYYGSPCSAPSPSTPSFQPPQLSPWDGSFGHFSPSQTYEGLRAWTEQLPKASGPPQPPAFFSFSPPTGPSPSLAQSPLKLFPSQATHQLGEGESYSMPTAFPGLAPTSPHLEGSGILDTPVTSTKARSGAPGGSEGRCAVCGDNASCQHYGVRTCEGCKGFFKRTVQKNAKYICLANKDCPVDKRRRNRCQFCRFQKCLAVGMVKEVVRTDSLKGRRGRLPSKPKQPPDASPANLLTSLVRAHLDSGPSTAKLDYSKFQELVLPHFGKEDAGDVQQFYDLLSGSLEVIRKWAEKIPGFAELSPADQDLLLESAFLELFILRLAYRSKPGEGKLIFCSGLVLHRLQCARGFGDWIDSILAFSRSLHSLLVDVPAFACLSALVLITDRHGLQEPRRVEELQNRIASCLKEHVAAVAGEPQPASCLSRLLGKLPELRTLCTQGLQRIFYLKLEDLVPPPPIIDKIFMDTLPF

| SMILES | inhibition (HepG2 [1]) | Kd ([2]; read-out: Kd) | Kd [2] | other results |
| --- | --- | --- | --- | --- |
| COC(=O)[C@]1(C)CC[C@]2(C)CC[C@]3(C)C4=CC=C5C(=CC(=O)C(O)=C5C)[C@]4(C)CC[C@@]3(C)[C@@H]2C1 [PRISTIMERIN] | Active | 960 nM | – | – |
| COc1cc2c(c(C)c1OC)CC=C1[C@@]2(C)CC[C@@]2(C)[C@@H]3C[C@](C)(C(=O)O)CC[C@]3(C)CC[C@]12C | inactive | – | Not Active | – |
| COc1c(O)cc2c(c1C)CC=C1[C@@]2(C)CC[C@@]2(C)[C@@H]3C[C@](C)(C(=O)O)CC[C@]3(C)CC[C@]12C | inactive | – | Not Active | – |
| Cc1c(O)c(O)cc2c1C(=O)C=C1[C@@]2(C)CC[C@@]2(C)[C@@H]3C[C@](C)(C(=O)O)CC[C@]3(C)CC[C@]12C | inactive | 2690 nM | – | – |
| COc1cc2c(c(C)c1O)CC=C1[C@@]2(C)CC[C@@]2(C)[C@@H]3C[C@](C)(C(=O)O)CC[C@]3(C)CC[C@]12C | inactive | – | Not Active | – |
| COC(=O)[C@]1(C)CC[C@]2(C)CC[C@]3(C)C4=CCc5c(cc(OC)c(OC)c5C)[C@]4(C)CC[C@@]3(C)[C@@H]2C1 | inactive | – | Not Active | – |
| CC1=C(O)C(=O)C=C2C1=CC=C1[C@@]2(C)CC[C@@]2(C)[C@@H]3C[C@](C)(C(=O)O)CC[C@]3(C)CC[C@]12C [CELASTROL] | Active | – | – | Activity [3]: Active; Activity [4]: Toxic; Activity (HepG2 [5]): 10.34%; Activity [6]: Toxic; viability at 10 h, 2 µM [7]: 62.9%; mortality at 24 h, 0.125 µM [8]: 90%; mortality at 72 h, 0.5 µM [9]: 100%; Activity (HepG2 [10]): 24.98%; Activity (HepG2 [11]): Toxic; Activity (HepG2 [12]): 1.75%; Activity [13]: Active |
| COC(=O)[C@]1(C)CC[C@]2(C)CC[C@]3(C)C4=CC=C5C(=CC(=O)C(OC)=C5C)[C@]4(C)CC[C@@]3(C)[C@@H]2C1 | inactive | 2940 nM | – | – |
| Cc1c(O)c(O)cc2c1[C@H](CN)C=C1[C@@]2(C)CC[C@@]2(C)[C@@H]3C[C@](C)(C(=O)O)CC[C@]3(C)CC[C@]12C | inactive | – | Not Active | – |
| Cc1c(O)c(O)cc2c1[C@H](C[N+](=O)[O-])C=C1[C@@]2(C)CC[C@@]2(C)[C@@H]3C[C@](C)(C(=O)O)CC[C@]3(C)CC[C@]12C | inactive | 5560 nM | – | – |
| CCOC1=C(C)C2=CC=C3[C@@](C)(CC[C@@]4(C)[C@@H]5C[C@](C)(C(=O)OC)CC[C@]5(C)CC[C@]34C)C2=CC1=O | inactive | 4130 nM | – | – |
| Cc1c(O)c(O)cc2c1[C@H](c1cc[nH]c1)C=C1[C@@]2(C)CC[C@@]2(C)[C@@H]3C[C@](C)(C(=O)O)CC[C@]3(C)CC[C@]12C | inactive | – | Not Active | – |
| CC1=C(O)C(=O)C=C2C1=CC=C1[C@@]2(C)CC[C@@]2(C)[C@@H]3C[C@](C)(C(=O)OC(C)C)CC[C@]3(C)CC[C@]12C | Active | 520 nM | – | – |
| CC(=O)C[C@@H]1C=C2[C@@](C)(CC[C@@]3(C)[C@@H]4C[C@](C)(C(=O)O)CC[C@]4(C)CC[C@]23C)c2cc(O)c(O)c(C)c21 | inactive | 3800 nM | – | – |
| Cc1c(O)c(O)cc2c1[C@H](C)C=C1[C@@]2(C)CC[C@@]2(C)[C@@H]3C[C@](C)(C(=O)O)CC[C@]3(C)CC[C@]12C | inactive | – | Not Active | – |
| COC(=O)[C@]1(C)CC[C@]2(C)CC[C@]3(C)C4=CCc5c(cc(OC)c(O)c5C)[C@]4(C)CC[C@@]3(C)[C@@H]2C1 | inactive | – | Not Active | – |
| COP(=O)(OC)[C@@H]1C=C2[C@@](C)(CC[C@@]3(C)[C@@H]4C[C@](C)(C(=O)O)CC[C@]4(C)CC[C@]23C)c2cc(O)c(O)c(C)c21 | inactive | – | Not Active | – |
| COC(=O)[C@]1(C)CC[C@]2(C)CC[C@]3(C)C4=CC=C5C(=CC(=O)C(OCC(F)F)=C5C)[C@]4(C)CC[C@@]3(C)[C@@H]2C1 | inactive | 3300 nM | – | – |
| CCCNC(=O)[C@]1(C)CC[C@]2(C)CC[C@]3(C)C4=CC=C5C(=CC(=O)C(O)=C5C)[C@]4(C)CC[C@@]3(C)[C@@H]2C1 | Active | 270 nM | – | – |
| CCOC(=O)[C@]1(C)CC[C@]2(C)CC[C@]3(C)C4=CC=C5C(=CC(=O)C(O)=C5C)[C@]4(C)CC[C@@]3(C)[C@@H]2C1 | Active | 220 nM | – | – |
| CNC(=O)[C@]1(C)CC[C@]2(C)CC[C@]3(C)C4=CC=C5C(=CC(=O)C(O)=C5C)[C@]4(C)CC[C@@]3(C)[C@@H]2C1 | Active | 800 nM | – | – |
| Cc1c(O)c(O)cc2c1CC=C1[C@@]2(C)CC[C@@]2(C)[C@@H]3C[C@](C)(C(=O)O)CC[C@]3(C)CC[C@]12C [DIHYDROCELASTROL] | Active | 870 nM | – | Activity [3]: Active; Activity [4]: Toxic; Activity (HepG2 [5]): 3.12%; Activity [6]: Toxic; viability at 10 h, 2 µM [7]: 85%; Activity (HepG2 [10]): 11.09%; Activity [14]: Toxic; Activity (HepG2 [11]): Non-Toxic; Activity (HepG2 [12]): 0.79%; Activity [13]: Active; Activity [15]: Toxic |
| COC(=O)[C@]1(C)CC[C@]2(C)CC[C@]3(C)C4=CCc5c(cc(O)c(OC)c5C)[C@]4(C)CC[C@@]3(C)[C@@H]2C1 | – | – | Not Active | – |
| CC1=C(O)C(=O)C=C2C1=CC=C1[C@@]2(C)CC[C@@]2(C)[C@@H]3C[C@](C)(C(=O)F)CC[C@]3(C)CC[C@]12C | Active | 720 nM | – | – |
| CCNC(=O)[C@]1(C)CC[C@]2(C)CC[C@]3(C)C4=CC=C5C(=CC(=O)C(O)=C5C)[C@]4(C)CC[C@@]3(C)[C@@H]2C1 | Active | 830 nM | – | Activity [3]: Active; Activity (HepG2 [5]): 18.35%; viability at 10 h, 2 µM [7]: 53.7%; Activity (HepG2 [10]): 24%; Activity (HepG2 [11]): Toxic; Activity (HepG2 [12]): 3.92%; Activity [13]: Active |
